Hits are enriched below; roughly 2.1% of the tested compounds scored in any of these assays.
Scp1 inh: inhibitors of human Scp-1 phosphatase | Q9GZU7 | Recombinant Scp1, phosphopeptide, malachite green phosphate absorbance | inhibition, % at 20 µM | 0.88% of 340,000 active;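 active means inhibition above about 50% at 20 µM, limit read from the data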;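 further: plate controls were DMSO wells with enzyme for no effect and wells lacking enzyme for full effect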
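Test system: SCP-1 phosphatase catalytic domain, residues 76-261; measured by: colorimetric phosphate reagent with accelerator and stabiliser, absorbance at 630 nm; timing: enzyme reaction 45 min at room temperature, colour 5 min, stabilisation 30 min; also added: Phosphorylated 17-residue peptide substrate; compound dosing: one concentration, 20 µM, with 1.0% DMSO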
DNMT1 block: DNMT1 (human) enzyme inhibition. P26358. DNMT1 molecular beacon, Hinp1I cleavage, fluorescence. inhibition (reported as % activation of signal), % at 10 µM. 0.83% of 360,000 active. AID 588458; in the data active means inhibition above about 50%
STEP block: STEP (human) phosphatase inhibition; P54829; 0.25% of 360,000 active; AID 588621; recombinant STEP, OMFP fluorogenic substrate, fluorescence; inhibition, % at 20 µM;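 active means inhibition at 20 µM, scaled per plate between control wells, above about 37%, limit read from the data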;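 further: 0% = DMSO with enzyme and substrate and 100% = substrate only without enzyme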
Target sequence (P54829 whole entry, looked up): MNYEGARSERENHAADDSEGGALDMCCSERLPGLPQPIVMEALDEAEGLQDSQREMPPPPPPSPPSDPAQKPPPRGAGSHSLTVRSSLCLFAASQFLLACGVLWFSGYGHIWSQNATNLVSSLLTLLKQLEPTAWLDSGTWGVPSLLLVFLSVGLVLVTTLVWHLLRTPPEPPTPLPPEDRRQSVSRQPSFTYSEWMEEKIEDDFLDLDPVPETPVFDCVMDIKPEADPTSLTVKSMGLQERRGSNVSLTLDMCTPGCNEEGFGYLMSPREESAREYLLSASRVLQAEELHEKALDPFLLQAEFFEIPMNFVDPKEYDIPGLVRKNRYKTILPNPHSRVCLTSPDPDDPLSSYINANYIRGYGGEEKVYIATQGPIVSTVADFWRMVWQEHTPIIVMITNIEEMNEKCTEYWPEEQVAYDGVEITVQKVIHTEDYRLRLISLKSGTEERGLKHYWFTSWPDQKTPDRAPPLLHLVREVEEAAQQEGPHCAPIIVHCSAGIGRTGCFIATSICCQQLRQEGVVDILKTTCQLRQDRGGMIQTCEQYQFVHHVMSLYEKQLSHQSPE
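System: STEP (striatal-enriched tyrosine phosphatase) enzyme, cell-free; medium: Bis-Tris pH 6.0 buffer with DTT, detergent; dosing: 20 µM, 1% DMSO; times: reaction 20 min, ambient temperature; detection: fluorescence, 480/540 nm; read-out basis: normalized % inhibition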
LMPTP block: LMPTP (human) inhibition. AID 651560. recombinant LMPTP-A, OMFP fluorogenic substrate, fluorescence intensity. P24666. inhibition, % at 20 µM. 0.22% of 360,000 active;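 active means compounds that cut the enzyme signal by at least half of the control window in the single-dose screen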;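 further: plate controls were DMSO wells with enzyme plus substrate for no effect and substrate without enzyme for full effect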
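Buffer or medium: Bis-Tris pH 6.0, DTT, detergent; Assay system: LMPTP-A enzyme; Quantity: 0.625 nM enzyme; Detection: endpoint fluorescence intensity; Times: 50 min dark incubation at room temperature; Controls: substrate-only low control, DMSO enzyme-plus-substrate high control; Doses: single 20 µM dose; Read-out: percent inhibition versus substrate-only and uninhibited controls; Reagent: 400 µM OMFP.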
SUMO1 PPI mod: SUMO1-SIM interaction modulation; P63165; SUMO1 binding to a labelled peptide, TR-FRET, 1 h; inhibition, % at 20 µM; 0.33% of 360,000 active; in the data active means inhibition above about 37%
Target sequence (P63165 whole entry, looked up): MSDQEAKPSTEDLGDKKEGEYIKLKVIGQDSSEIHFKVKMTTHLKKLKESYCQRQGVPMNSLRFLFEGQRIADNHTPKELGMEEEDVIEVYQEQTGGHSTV
GRK2 aptamer HTS: inhibitors of human GRK2 displacing RNA aptamer; P25098; bead flow cytometry, FAM-aptamer displacement from GRK2; inhibition of aptamer binding, % at 10 µM; 0.59% of 330,000 active; AID 488847;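 active means inhibition of aptamer binding above 40%, roughly 3 SD of noise, on plates passing a quality check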;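 further: median bead fluorescence of bound FAM aptamer so fluorescent compounds give negative values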
Scp1 confirm: confirmation of human Scp-1 phosphatase inhibitors; shares compounds with Scp1 inh; recombinant SCP-1 catalytic domain, phosphate release, malachite green absorbance; inhibition, % at 20 µM; 61% of 2,500 active; AID 540281;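 further: plate controls were DMSO with enzyme for no effect and buffer wells lacking enzyme for full effect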
MG interference: interferes with malachite green readout, flagging false Scp-1 hits. AID 540313. apparent inhibition (interference), % at 20 µM. 2,500 tested, under 10 active. shares compounds with Scp1 inh. Colorimetric interference counterscreen, malachite green absorbance 630 nm;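 further: compounds added after enzyme reaction finished so only phosphate colour detection is probed; plate controls were DMSO wells with completed Scp-1 reaction for no effect and substrate wells lacking enzyme for full effect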
Scp-1 Tm shift: binds human Scp-1, shifting its melting temperature. shares compounds with Scp1 inh. Recombinant SCP1, Sypro Orange thermal shift Tm. thermal shift relative to vanadate control, % at 40 µM. 25% of 1,500 active;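 active means substances whose mean melting-temperature shift, as a percentage of the reference inhibitor's shift, reaches about 5.3%, limit read from the data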;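 further: 0% = Tm of DMSO wells and 100% = Tm with sodium orthovanadate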
Numbers without * were called inactive; . = no result shown.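 How the source made its calls, unless noted: active means inhibition of at least 30% at 20 µM; inactive means the rest.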

SMILES | Scp1 inh | DNMT1 block | STEP block | LMPTP block | SUMO1 PPI mod | GRK2 aptamer HTS | Scp1 confirm | MG interference | Scp-1 Tm shift
Cc1c(NC(=O)OCCNC(=O)Nc2ccccc2)sc(=S)n1C | 1 | 1 | 2 | -1 | -1 | 0 | . | . | .
O=C(O)CCC1c2cc3c4cc2OC2Oc5cc6c(cc51)C(CCC(=O)O)c1cc5c7cc1OC(O6)c1cc6cc(c1)Oc1cc(cc(C(=O)O)c1)Oc1cc8cc(c1)C(Oc1cc(c(cc1C5CCC(=O)O)C3CCC(=O)O)OC(O4)c1cc(cc(c1)Oc1cc(cc(C(=O)O)c1)O8)Oc1cc(cc(C(=O)O)c1)Oc1cc(cc2c1)Oc1cc(cc(C(=O)O)c1)O6)O7 (stereo not drawn) | . | . | . | . | . | 1 | . | . | .
CCC(C)c1ccccc1NC(=O)c1cccc(-n2cnnn2)c1 (stereo not drawn) | 73* | -4 | -3 | 0 | -2 | 1 | -1 | -10 | .
Cc1[nH]n(C(N)=S)c(=O)c1N=Nc1cccc([N+](=O)[O-])c1C | -4 | -11 | 3 | -1 | -29 | 1 | . | . | .
Cc1c(CCNC=O)cc(C)c2c3c(oc12)CCCC3 | -8 | -12 | 1 | 0 | 4 | . | . | . | .
CCOC(=O)N(O)c1ccc(C=Cc2ccccc2)cc1 | 59* | 10 | 2 | 5 | -7 | . | 50* | -8 | -18
CC(=O)c1cccc(-n2nnnc2SCC(=O)Nc2cc(C)on2)c1 | -7 | 3 | -2 | 0 | 0 | 0 | . | . | .
CCn1nc(NS(=O)(=O)c2ccc(NC(C)=O)cc2)c2cc3cc(C)ccc3nc21 | 1 | -3 | -1 | 0 | -10 | 0 | . | . | .
COc1cc(CNS(=O)(=O)c2ccc3c(c2)CC(C)N3C(C)=O)cc(OC)c1OC (stereo not drawn) | 1 | 0 | 0 | 0 | -1 | 0 | . | . | .
O=C(Nc1cccnc1Cl)c1ccc(=O)oc1 | 53* | 35 | 1 | 0 | -4 | 22 | 43* | -4 | 6.5*
O=C(O)COC(=O)C1C(c2ccccc2)C(C(=O)O)C1c1ccccc1 (stereo not drawn) | -1 | 2 | -3 | 0 | -1 | 1 | . | . | .
CCOC(=O)c1sc2nc(N3CCOCC3)c3c(c2c1N)CCC3 | -17 | -12 | 2 | 3 | -17 | 0 | . | . | .
C[C@H](CO)N1C[C@H](C)[C@@H](CN(C)Cc2ccc(-c3ccccc3)cc2)Oc2c(NS(=O)(=O)c3cn(C)cn3)cccc2C1=O | 69* | -5 | -1 | -1 | 5 | 0 | -7 | -15 | .
C[n+]1cccc(C(=O)N/N=C/c2ccc3c(c2)OCO3)c1 | 50* | 0 | 1 | 0 | -19 | 0 | 15 | -7 | .
COc1ccc(CCNC(=O)c2ccc3c(c2)S(=O)(=O)N=C2CCCCCN23)cc1OC | . | 2 | -4 | 1 | -3 | . | . | . | .
O=C1C(=O)N(CCO)C(c2ccccc2)/C1=C(\O)c1ccccc1 (stereo not drawn) | 57* | 0 | 0 | -3 | -5 | 3 | -11 | -13 | .
COc1ccc(NC(C)=[N+](C)CCNS(=O)(=O)c2ccc(Cl)cc2)cc1 | 96* | 3 | -4 | -1 | -1 | 8 | 93* | -4 | -21
COc1cc(OC)cc(C(=O)NCC(=O)OCC(=O)N2CC(C)CC(C)C2)c1 (stereo not drawn) | -3 | 0 | -3 | 1 | 2 | 0 | . | . | .
CCS(=O)(=O)C1=NN2C(=N)/C(=C\c3ccc(OCCOc4cccc(OC)c4)c(OC)c3)C(=O)N=C2S1 | 67* | 0 | -1 | 4 | 7 | 0 | 65* | -16 | 11*
COc1ccccc1-c1nn2c(-c3ccco3)nnc2s1 | 51* | 17 | 0 | 7 | 7 | 0 | 60* | -4 | -7
O=C(Cc1cc(C(=O)O)c2ccccc2n1)Nc1ccccc1 | 3 | 16 | 0 | -1 | 1 | 0 | . | . | .
O=C(O)c1cccc(-c2ccc3c(c2)OCO3)c1 | -4 | -1 | 0 | -1 | 9 | 0 | . | . | .
CCOC(=O)c1ccc2c(c1)n(CC)c(/C=C/Nc1ccccc1)[n+]2CC | 62* | 5 | -3 | -1 | -3 | 0 | -10 | -11 | .
CCn1c(C)c2c([n+]1CC)CC(C)(C)CC2=O | 55* | 0 | -3 | -1 | -3 | 0 | 75* | -11 | -20
CCOC(=O)c1sc(NC(=O)C2C3C=CC(C3)C2C(=O)O)nc1C (stereo not drawn) | 54* | 24 | 22 | -1 | -2 | 16 | 42* | -11 | -1
SMILES | Scp1 inh | DNMT1 block | STEP block | LMPTP block | SUMO1 PPI mod | GRK2 aptamer HTS | Scp1 confirm | MG interference | Scp-1 Tm shift
CCOC(=O)C1C(C(C)=O)=C(c2ccccc2)c2ccccc2N1S(=O)(=O)C(F)(F)F (stereo not drawn) | 88* | 9 | 0 | 1 | -5 | 6 | 22 | -23 | .
Cc1cccc(N2CCN(C(=O)c3ccc(S(=O)(=O)N(C)c4ccccc4)cc3)CC2)c1C | 99* | -5 | 0 | 4 | -4 | 0 | 75* | -17 | -26
Cc1cccc(Nc2n[nH]c(=S)s2)c1C | 60* | 0 | 2 | -1 | 12 | 3 | 19 | -13 | .
Cc1c(C(=O)O)oc2ccc(S(=O)(=O)NCCC3=CCCCC3)cc12 | 52* | -1 | -1 | 1 | 0 | 4 | 1 | -4 | .
Cc1csc(CNc2ncnc3ccc(-c4cccnc4)cc23)c1 | -3 | -3 | 4 | 3 | 5 | 3 | . | . | .
Cc1cc(C)c2c(n1)SCC(=O)N2CC(=O)Nc1c(C)cccc1C | 52* | 4 | 3 | -2 | 6 | 0 | -14 | -11 | .
O=C(NCCS(=O)(=O)NC1CCCC1)c1ccc(F)cc1 | -7 | 0 | -3 | -1 | 4 | 1 | . | . | .
CCCC(=O)Nc1ccc2nc(SCC(=O)Nc3nccs3)sc2c1 | 102* | 0 | -3 | -3 | 0 | 0 | 1 | -4 | .
CCn1nc(NC(=O)CC(C)C)c2cc3cccc(C)c3nc21 | 4 | -2 | -2 | -1 | -4 | 0 | . | . | .
Cc1ccc2nc(Cl)c(/C=N/NC(=O)c3ccccc3O)cc2c1 | 72* | -3 | 2 | 3 | 6 | 0 | 21 | -5 | .
CCOc1ccc(OCCCC(=O)N2CCN(S(=O)(=O)c3ccc(Cl)cc3)CC2)cc1 | 56* | 4 | 3 | -1 | 6 | 10 | 79* | -20 | -3
COc1ccccc1-c1sc2cc3c(cc2c1C#CC1(O)CCCCC1)OCO3 | 56* | -23 | -2 | 2 | -2 | 0 | -14 | -20 | .
COc1ccc2cc(C=NS(=O)(=O)c3ccc(C)cc3)n(C)c2c1 | 2 | 8 | -1 | 0 | -26 | 1 | . | . | .
CCCCN1C(=O)C(=O)NC[C@@H]1CCCCN | -3 | 0 | -1 | -5 | 0 | 1 | . | . | .

From PubChem BioAssay
